In test [1] the test system is Rattus norvegicus. Kind of test: Estrogenicity in rats following 3 x 0.1 mg s.c. over 72h. In kind it is functional. The procedure, abridged: (§1)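 Immature Sprague-Dawley female rats, 21–23 days old, seven to nine per group, injected s.c. on 3 consecutive days with test compound suspended in 0.2 mL propylene glycol–saline (1:1 v/v). Vehicle-only controls. Autopsy 24 h after the final dose, uterine wet weight recorded. Agonist activity computed as (C₀ − V)(100)/(E − V), with E the E₂-alone mean.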

The target of test [2] is T1, Estrogen receptor (Rattus norvegicus) (UniProt P06211+Q62986). The test can be described thus: Relative binding against estrogen receptor of rat uterine cytosol by [2-4-3H] estradiol. In kind it is protein assay. In outline: (§2)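 Uterine cytosol (1 uterine equiv/mL) from immature rats primed s.c. with 1 μg E₂ for 3 days, incubated 18 h at 4 °C with [³H]E₂ (5 × 10⁻⁹ M) and test compound (10⁻⁴–10⁻⁹ M) in triplicate. Medium was Tris-HCl/EDTA/azide buffer, pH 7.4, with 7% DMF. Free ligand removed with charcoal-dextran for 20 min before scintillation counting. Results expressed relative to E₂ = 100, mean ± SD of ≥3 determinations.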

Test [3] concerns Rattus norvegicus. The test can be described thus: Uterotrophic effects in rats following 3 x 0.1 mg s.c. over 72h. It counts as functional, Uterus. In outline:
as §1

Test [4] has as its system Rattus norvegicus. The test can be described thus: Inhibition of E2 effects in rats by 0.1 mg s.c. It counts as functional. In outline:
(§3)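 Immature female Sprague-Dawley rats (21–23 days), groups of seven to nine, given test compound suspended in 0.2 mL propylene glycol–saline (1:1 v/v) s.c. daily for 3 consecutive days, plus 1 μg E₂ per animal at a separate site. Controls got E₂ plus vehicle. Uterine wet weight taken at autopsy 24 h after the last injection. Inhibition computed as (E − C₁)(100)/(E − V).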

Test [5] has as its system Rattus norvegicus. The test can be described thus: Anti-uterotrophic effects in rats following 3 x 0.1 mg s.c. over 72h. It counts as functional. In outline:
as §3

The test system of test [6] is Rattus norvegicus. The test can be described thus: Uterotrophic effects in rats following 3 x 1 mg s.c. over 72h. It counts as functional, Uterus. In outline: as §1
Test [7] has as its system Rattus norvegicus. The test can be described thus: Estrogenicity in rats following 3 x 1 mg s.c. over 72h. In kind it is functional. In outline:
as §1

Test [8] concerns Rattus norvegicus. The test can be described thus: Anti-uterotrophic effects in rats following 3 x 1 mg s.c. over 72h. In kind it is functional. In outline:
as §3

The subject of test [9] is Rattus norvegicus. The test can be described thus: Inhibition of E2 effects in rats by 1 mg s.c. It counts as functional. The procedure, abridged: as §3
For test [10], the target named is T1, Estrogen receptor (Rattus norvegicus). The test can be described thus: Relative binding affinity against estrogen receptor of rat uterine cytosol by [2-4-3H] estradiol; No detectable affinity at 100 uM. In outline: as §2

Active and inactive are the calls of the source. No cut-off for these calls is given here.

Regarding `c1ccc(-c2coc(-c3ccccc3)c2-c2ccc(OCCN3CCCC3)cc2)cc1`, the Estrogenic effect in the test with Rattus norvegicus [1] is recorded as 31%. In test [2], the RBA was 0.84%. Further, the Uterine weight in the test with Rattus norvegicus [3] is 26.4 mg; with Rattus norvegicus [5], 53.9 mg. Besides, the Inhibition in the test with Rattus norvegicus [4] is on record as 0%.

In test [2], `COc1ccc2c(-c3ccc(OCCN4CCCC4)cc3)c(-c3ccccc3)oc2c1` had an RBA of 0.01%. In addition, the Uterine weight with Rattus norvegicus [6] is 35.4 mg; with Rattus norvegicus [8], 61.4 mg. Moreover, in the test with Rattus norvegicus [7], the Estrogenic effect worked out at 57%. Further, the Inhibition in the test with Rattus norvegicus [9] is reported as 0%.

In test [2], `COc1ccc(-c2c(-c3ccccc3)oc3cc(O)ccc23)cc1` showed an RBA of 0.01%.

On to `C/C(=C(/C(=O)c1ccc(O)cc1)c1ccccc1)c1ccccc1`, for which the Estrogenic effect in the test with Rattus norvegicus [1] stood at 83%. Further, in test [2], the RBA was 3.6%. Also, the Uterine weight in the test on Rattus norvegicus [3] was 46.4 mg; in the test on Rattus norvegicus [5], 44.7 mg. For the same compound, the Inhibition in the test with Rattus norvegicus [4] is listed as 21%.

`O=C(c1ccccc1)c1c(-c2ccc(O)cc2)oc2cc(O)ccc12`: the RBA in test [2] is 0.72%. The figures for the Uterine weight with Rattus norvegicus [6] and in the test with Rattus norvegicus [8] were 26.6 mg and 43.2 mg, respectively. For the same compound, in the test on Rattus norvegicus [7], the Estrogenic effect came out at 35%. In addition, the Inhibition in the test on Rattus norvegicus [9] is given as 0%.

Compound `O=C(c1ccccc1)c1c(-c2ccc(O)cc2)oc2ccccc12` had an RBA in test [2] of 0.12%. Besides, the values for the Uterine weight with Rattus norvegicus [6] and with Rattus norvegicus [8] were 13.7 mg and 47.4 mg, respectively. Besides, the Estrogenic effect in the test with Rattus norvegicus [7] worked out at 0%. In the test with Rattus norvegicus [9], this compound registered an Inhibition of 0%.

In the case of `Oc1ccc(-c2oc3cc(O)ccc3c2-c2ccc(O)cc2)cc1`, the RBA in test [2] came to 7.8%. Also, the figures for the Uterine weight in the test with Rattus norvegicus [6] and in the test on Rattus norvegicus [8] were 21.2 mg and 39.6 mg, respectively. In the test with Rattus norvegicus [7], this compound gave an Estrogenic effect of 22%. The Inhibition with Rattus norvegicus [9] amounted to 30%.

For the compound `c1ccc(-c2occ(-c3ccc(OCCN4CCCC4)cc3)c2-c2ccccc2)cc1`, the Estrogenic effect with Rattus norvegicus [1] was found to be 61%. Moreover, the Uterine weight came to 35.6 mg with Rattus norvegicus [3] and 52.1 mg in the test on Rattus norvegicus [5]. In [10], the RBA result was “inactive”. The Inhibition with Rattus norvegicus [4] is reported as 0%.

In the case of `Oc1ccc(-c2c(-c3ccccc3)coc2-c2ccccc2)cc1`, the Estrogenic effect with Rattus norvegicus [1] turned out to be 0%. This compound displayed an RBA in test [2] of 4.5%. The Uterine weight was determined as 16.7 mg with Rattus norvegicus [3] and 42.8 mg in the test on Rattus norvegicus [5]. Also, the Inhibition with Rattus norvegicus [4] is 0%.

As to `O=C(/C(=C\c1ccccc1)c1ccccc1)c1ccc(O)cc1`, the Estrogenic effect with Rattus norvegicus [1] is listed as 33%. Also, in test [2], the RBA stood at 0.06%. The Uterine weight was 22.2 mg in the test on Rattus norvegicus [3] and 70.4 mg with Rattus norvegicus [5]. For the same compound, in the test with Rattus norvegicus [4], the Inhibition is given as 0%.

`Oc1ccc(-c2c(-c3ccccc3)oc3cc(O)ccc23)cc1` registered an RBA in test [2] of 1.6%. Also, the values for the Uterine weight with Rattus norvegicus [6] and in the test on Rattus norvegicus [8] were 14.6 mg and 46.5 mg, respectively. The same compound gave an Estrogenic effect in the test on Rattus norvegicus [7] of 0%. This compound gave an Inhibition in the test with Rattus norvegicus [9] of 0%.

In the test with Rattus norvegicus [1], `O=C(/C(=C/c1ccccc1)c1ccccc1)c1ccc(O)cc1` gave an Estrogenic effect of 68%. In test [2], the RBA was 1.8%. For the same compound, the Uterine weight was 49.4 mg in the test with Rattus norvegicus [3] and 78.1 mg with Rattus norvegicus [5]. In the test with Rattus norvegicus [4], this compound came in with an Inhibition of 0%.

Turning to `Cl.O=C(c1ccccc1)c1c(-c2ccc(OCCN3CCCC3)cc2)oc2ccccc12`, the RBA in test [2] turned out to be 0.3%. Further, the Uterine weight with Rattus norvegicus [6] was 27.7 mg; in the test with Rattus norvegicus [8], 29.6 mg. The Estrogenic effect with Rattus norvegicus [7] was determined as 38%. Also, the Inhibition in the test on Rattus norvegicus [9] was determined as 58%.

As to `Oc1ccc(-c2coc(-c3ccccc3)c2-c2ccccc2)cc1`, the Estrogenic effect in the test with Rattus norvegicus [1] was 100%. In [2], this compound gave an RBA of 3%. The Uterine weight with Rattus norvegicus [3] stood at 48.9 mg; in the test on Rattus norvegicus [5] it was 57.6 mg. The Inhibition with Rattus norvegicus [4] came to 0%.

In test [2], `COc1ccc2c(-c3ccc(O)cc3)c(-c3ccccc3)oc2c1` had an RBA of 0.01%.

As to `O=C(c1ccc(O)cc1)c1c(-c2ccccc2)oc2cc(O)ccc12`, the RBA in test [2] was determined as 2.1%. Besides, the Uterine weight in the test with Rattus norvegicus [6] stood at 22.4 mg; in the test with Rattus norvegicus [8], 38 mg. For the same compound, in the test with Rattus norvegicus [7], the Estrogenic effect was 25%. For the same compound, the Inhibition with Rattus norvegicus [9] came to 37%.

`O=C(c1ccc(O)cc1)c1oc2cc(O)ccc2c1-c1ccc(O)cc1`: the RBA in test [2] came out at 2.7%. Moreover, the Uterine weight amounted to 26.3 mg in the test on Rattus norvegicus [6] and 48.3 mg with Rattus norvegicus [8]. The compound also yielded an Estrogenic effect in the test with Rattus norvegicus [7] of 31%. Also, the Inhibition in the test with Rattus norvegicus [9] worked out at 23%.

The compound `C/C(=C(\C(=O)c1ccc(OCCN2CCCC2)cc1)c1ccccc1)c1ccccc1` gave an Estrogenic effect with Rattus norvegicus [1] of 0%. In addition, the RBA in test [2] came out at 0.24%. In addition, the Uterine weight is 18 mg in the test with Rattus norvegicus [3] and 46.6 mg with Rattus norvegicus [5]. This compound also returned an Inhibition with Rattus norvegicus [4] of 16%.

Compound `O=C(c1ccc(OCCN2CCCC2)cc1)c1c(-c2ccccc2)oc2ccccc12` displayed an RBA in test [2] of 0.01%. The values for the Uterine weight in the test with Rattus norvegicus [6] and with Rattus norvegicus [8] were 16.7 mg and 56.1 mg, respectively. This compound also displayed an Estrogenic effect in the test with Rattus norvegicus [7] of 0%. Also, the Inhibition in the test with Rattus norvegicus [9] was 0%.

`C/C(=C(/C(=O)c1ccc(OCCN2CCCC2)cc1)c1ccccc1)c1ccccc1` returned an Estrogenic effect in the test with Rattus norvegicus [1] of 38%. Besides, the RBA in test [2] is 0.008%. The values for the Uterine weight in the test with Rattus norvegicus [3] and in the test with Rattus norvegicus [5] were 30.6 mg and 43.1 mg, respectively. This compound came in with an Inhibition in the test on Rattus norvegicus [4] of 26%.

Regarding `O=C(c1ccc(O)cc1)c1c(-c2ccccc2)oc2ccccc12`, the RBA in test [2] worked out at 5.3%. The Uterine weight was determined as 16.3 mg with Rattus norvegicus [6] and 50.7 mg with Rattus norvegicus [8]. This compound came in with an Estrogenic effect in the test on Rattus norvegicus [7] of 10%. The Inhibition in the test with Rattus norvegicus [9] is 0%.

For `C/C(=C(\C(=O)c1ccc(O)cc1)c1ccccc1)c1ccccc1`, the Estrogenic effect in the test on Rattus norvegicus [1] came to 0%. In addition, the RBA in test [2] worked out at 0.54%. Further, the values for the Uterine weight in the test with Rattus norvegicus [3] and in the test on Rattus norvegicus [5] were 19.8 mg and 47.3 mg, respectively. In addition, in the test on Rattus norvegicus [4], the Inhibition is 14%.

On to `O=C(c1ccc(O)cc1)c1c(-c2ccc(O)cc2)oc2ccccc12`, for which the RBA in [2] is 1.7%. Further, the figures for the Uterine weight in the test with Rattus norvegicus [6] and in the test with Rattus norvegicus [8] were 13.1 mg and 59.3 mg, respectively. Moreover, the Estrogenic effect with Rattus norvegicus [7] is listed as 0%. Moreover, the Inhibition in the test with Rattus norvegicus [9] is 0%.

The values above are taken from ChEMBL document CHEMBL1124544, “Structure-activity relationship of antiestrogens: a study using triarylbutenone, benzofuran, and triarylfuran analogues as models for triarylethylenes and triarylpropenones” (1989).
